# Experimental data as given in paper PMC5504481 (Clinical and Translational Science, 2017).
# Values joined by “and” are separate entries in the source; they are usually repeats but may differ in a detail not shown here. Equal entries are not always repeated.
# Columns and labels:
# OATP1B1 [1] = target: T1, OATP1B1 (Homo sapiens, UniProt Q9Y6L6); format: cell-based; conditions: for Transport rate in OATP1B1-transfected cells without rifampin: in 15 min, HEK293
# T1 sequence (Q9Y6L6 1-691): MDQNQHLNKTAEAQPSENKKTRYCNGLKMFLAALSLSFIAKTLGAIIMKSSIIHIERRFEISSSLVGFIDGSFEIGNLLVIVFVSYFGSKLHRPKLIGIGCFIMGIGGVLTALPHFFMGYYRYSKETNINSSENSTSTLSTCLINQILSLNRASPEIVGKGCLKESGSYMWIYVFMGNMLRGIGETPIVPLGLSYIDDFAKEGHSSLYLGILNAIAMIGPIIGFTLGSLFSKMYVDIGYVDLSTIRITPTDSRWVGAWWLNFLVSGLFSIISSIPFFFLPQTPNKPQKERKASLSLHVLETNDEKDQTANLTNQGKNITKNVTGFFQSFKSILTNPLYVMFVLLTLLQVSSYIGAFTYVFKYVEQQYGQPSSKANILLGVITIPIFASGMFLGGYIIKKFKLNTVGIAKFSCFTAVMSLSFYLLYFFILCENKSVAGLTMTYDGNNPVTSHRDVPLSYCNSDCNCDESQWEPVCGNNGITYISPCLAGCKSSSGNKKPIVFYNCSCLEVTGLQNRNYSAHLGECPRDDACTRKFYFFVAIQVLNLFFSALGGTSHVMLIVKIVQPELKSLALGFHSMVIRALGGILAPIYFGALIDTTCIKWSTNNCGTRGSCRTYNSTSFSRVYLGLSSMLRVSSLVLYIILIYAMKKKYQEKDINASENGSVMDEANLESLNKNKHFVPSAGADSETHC
# Oatp1b2 = target: T2, Oatp1b2 (Mus musculus, UniProt Q9JJL3); format: cell-based; conditions: for Transport rate in Oatp1b2-transfected cells without rifampin: in 15 min, HEK293
# T2 sequence (Q9JJL3 1-689): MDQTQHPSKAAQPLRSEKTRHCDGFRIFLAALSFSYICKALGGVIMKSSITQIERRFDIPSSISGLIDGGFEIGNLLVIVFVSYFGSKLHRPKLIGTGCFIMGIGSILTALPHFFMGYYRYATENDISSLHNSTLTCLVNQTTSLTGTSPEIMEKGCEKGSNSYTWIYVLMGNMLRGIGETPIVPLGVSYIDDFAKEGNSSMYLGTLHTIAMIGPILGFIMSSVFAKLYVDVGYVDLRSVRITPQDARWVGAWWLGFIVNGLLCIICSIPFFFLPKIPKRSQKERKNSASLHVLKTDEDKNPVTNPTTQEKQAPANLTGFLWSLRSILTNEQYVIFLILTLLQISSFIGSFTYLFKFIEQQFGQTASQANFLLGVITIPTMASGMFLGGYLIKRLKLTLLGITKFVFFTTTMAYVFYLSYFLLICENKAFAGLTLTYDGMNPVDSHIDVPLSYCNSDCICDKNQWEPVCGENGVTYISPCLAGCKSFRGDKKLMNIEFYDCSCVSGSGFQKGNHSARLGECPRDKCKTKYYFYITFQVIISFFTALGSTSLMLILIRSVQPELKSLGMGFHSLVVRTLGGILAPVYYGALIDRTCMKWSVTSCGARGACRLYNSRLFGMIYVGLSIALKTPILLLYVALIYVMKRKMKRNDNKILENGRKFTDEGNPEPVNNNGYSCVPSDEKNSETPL
# [2] = oral sorafenib, humans; cited from earlier work
# [3] = cited from earlier work
# [4] = format: in vivo, mice; conditions: for Effect of Oatp1b2-deficiency and/or rifampin pretreatment on plasma levels: mice, rifampin 20 mg/kg
# Method in brief: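 Female DBA1/lacJ mice, knockout and age-matched wildtype, n=4 per group, fasted 3 h before and during the study. Rifampin was given i.v. 5 min before sorafenib gavage in Cremophor EL/ethanol (1:1) diluted 1:4 with water. Plasma was sampled at 0.25–7.5 h and liver at 7.5 h. Analytes were measured by LC-MS/MS. Liver was normalized to plasma; geometric means (95% CI) were compared by ANOVA.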
# [5] = format: in vivo, human
# [6] = Adverse events and laboratory tests during the clinical study; format: in vivo, human; conditions: patients on sorafenib; rifampin 600 mg x 2, midazolam 2.5 mg i.v.
# Method in brief: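 Sorafenib-treated patients were at steady state (≥14 days on the same dose) with creatinine <1.25×ULN, bilirubin <1.25×ULN, aminotransferases <5×ULN and PT ≤1.5×ULN or INR <1.5 at entry. Rifampin was given fasting the day before and the day of sampling, 1 h before sorafenib. Sorafenib dose changes and CYP3A4-affecting comedication were barred. Adverse events were graded by CTCAE v4.03.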
# OATP1B1 [7] = target: T1, OATP1B1; experiment: Transcellular; format: cell-based; conditions: rifampin 100 μM; SG 1 μM; MDCKII-OATP1B1
# OATP1B1 [8] = conditions: cited from earlier work
# [9] = patients, with versus without rifampin
# [10] = rifampin preincubation 30 μM (legend: 20 μM), SG 10 μM, 15 min
# [11] = rifampin preincubation 30 μM, E2G 0.1 μM, 15-min incubation
structure (smiles),measurement,setting,value
"C[C@]12CC[C@@H]3c4ccc(O)cc4CC[C@H]3[C@@H]1CC[C@@H]2O[C@@H]1O[C@H](C(=O)O)[C@@H](O)[C@H](O)[C@H]1O [E2G, estradiol‐17β‐D‐glucuronide]",Transport rate in OATP1B1-transfected cells without rifampin,"OATP1B1 [1]; E2G 0.1 μM, SG 10 μM",4.77 pmol/mg protein
same,Transport rate in Oatp1b2-transfected cells without rifampin,"Oatp1b2; E2G 0.1 μM, SG 10 μM",26.73 pmol/mg protein
"CNC(=O)c1cc(Oc2ccc(NC(=O)N(c3ccc(Cl)c(C(F)(F)F)c3)[C@@H]3O[C@H](C(=O)O)[C@@H](O)[C@H](O)[C@H]3O)cc2)ccn1 [SG, sorafenib‐β‐D‐glucuronide]",Detection of SG in feces,[2],not detectable
same,Transport rate in OATP1B1-transfected cells without rifampin,"OATP1B1 [1]; E2G 0.1 μM, SG 10 μM",57.46 pmol/mg protein
same,Mean steady-state (trough) concentration (Css),"[3]; 16 cancer patients, sorafenib 90 mg/m^2 oral, days 7, 13 and 21",954 ng/mL
same,Increase in SG AUC0-7.5h with Oatp1b2-deficiency,"[4]; Oatp1b2(-/-) versus wildtype mice, sorafenib 10 mg/kg oral",8 fold
same,Reduction of liver-to-plasma ratio of SG,"[4]; wildtype mice pretreated with rifampin 20 mg/kg, 7.5 h after sorafenib 10 mg/kg",~90%
same,Transport rate in Oatp1b2-transfected cells without rifampin,"Oatp1b2; E2G 0.1 μM, SG 10 μM",770.17 pmol/mg protein
same,Increase of SG levels by rifampin in humans,[5]; humans,~2 fold
same,Mean metabolic ratio of SG to sorafenib during rifampin administration,[5]; [9],significantly increased
"CNC(=O)c1cc(Oc2ccc(NC(=O)Nc3ccc(Cl)c(C(F)(F)F)c3)cc2)cc[n+]1[O-] [Sorafenib N-oxide, sorafenib‐N‐oxide]",Effect of Oatp1b2-deficiency and/or rifampin pretreatment on plasma levels,[4]; sorafenib 10 mg/kg oral,did not substantially affect
same,Extent of sorafenib-N-oxide formation between treatment cycles,[5]; [9],not different
"CNC(=O)c1cc(Oc2ccc(NC(=O)Nc3ccc(Cl)c(C(F)(F)F)c3)cc2)ccn1 [Sorafenib, sorafenib]",Fraction of the dose eliminated as oxidative metabolites,[2],less than 5%
same,Fraction of the dose eliminated as sorafenib-β-D-glucuronide (SG),[2],15%
same,Influence of the CYP3A4 inhibitor ketoconazole on PK,"[3]; healthy male volunteers, single-dose sorafenib",no influence
same,Variation in exposure between patients receiving the same therapeutic regimen,[3]; oral sorafenib,up to 90%
same,Decrease in systemic exposure with neomycin,[3]; ref Nexavar package insert,more than 50%
same,Effect of Oatp1b2-deficiency and/or rifampin pretreatment on plasma levels,[4]; sorafenib 10 mg/kg oral,did not substantially affect
COc1ccccc1Oc1c(NS(=O)(=O)c2ccc(C(C)(C)C)cc2)nc(-c2ncccn2)nc1OCCO [bosentan],Change in systemic exposure with extended rifampin exposure,[3]; rifampin 600 mg once daily for 6.5 days,–58%
same,Change in systemic exposure with acute rifampin exposure,"[3]; rifampin 600 mg once daily, 1–2 doses",+500%
Cc1ncc2n1-c1ccc(Cl)cc1C(c1ccccc1F)=NC2 [midazolam],Toxicities attributable to the drug during the clinical study,[6],no toxicities were observed
CO[C@H]1/C=C/O[C@@]2(C)Oc3c(C)c(O)c4c(O)c(c(/C=N/N5CCN(C)CC5)c(O)c4c3C2=O)NC(=O)/C(C)=C\C=C\[C@H](C)[C@H](O)[C@@H](C)[C@@H](O)[C@@H](C)[C@H](OC(C)=O)[C@@H]1C [rifampin],Toxicities attributable to the drug during the clinical study,[6],no toxicities were observed
same,Reduction of intracellular uptake of SG by OATP1B1,OATP1B1 [1]; [10],92%
same,Inhibition of E2G uptake by human OATP1B1,OATP1B1 [1]; [11],strongly inhibited
same,Plasma Cmax of unbound rifampin,[3],~1.3 μM and 1.1 mg/L
same,Effect of rifampin on OATP1B1-mediated basal-to-apical translocation of SG,OATP1B1 [7],diminished
same,Reduction of intracellular uptake of SG by Oatp1b2,Oatp1b2; [10],97%
same,Inhibition of E2G uptake by mouse Oatp1b2,Oatp1b2; [11],strongly inhibited
same,Substrate-dependent variation in IC50 values for inhibition of OATP1B1,OATP1B1 [8],up to 12 fold
